Measured values from ChEMBL document CHEMBL1932971, “Synthesis of uriedo and thiouriedo derivatives of peptide conjugated heterocycles - A new class of promising antimicrobials” (2012).
≈ marks a conversion by molar mass, not a printed value. Numbered stars: 1 amine (or outer) side, 2 acyl side, 3 side chain; on linkers, the order of the positions; unused ones are H or OH. Peptide text beside a SMILES is read from it. * marks the point of attachment. Piperazinyl(4-(2,3-Cl2Ph)) = Clc1cccc(N2CCN(*)CC2)c1Cl; Thiocarbamoyl(N-4-ClPh) = S=C(Nc1ccc(Cl)cc1)*; Thiocarbamoyl(4-MeOPh) = COc1ccc(NC(=S)*)cc1; Thiocarbamoyl(N-2-FPh) = Fc1ccccc1NC(=S)*; NH(4-MeO-phenyl) = COc1ccc(N*)cc1; NH(4-Cl-phenyl) = Clc1ccc(N*)cc1; X1 = Fc1ccc2c(C3CCN(*)CC3)noc2c1; NH(2-F-phenyl) = Fc1ccccc1N*; CO = O=C([*:1])[*:2]

What was measured:
Type in all cases: functional
[1] = test system: Xanthomonas oryzae; assay: Antibacterial activity against Xanthomonas oryzae after 24 hrs by microdilution method
[2] = test system: Staphylococcus aureus; assay: Antibacterial activity against coagulase-positive Staphylococcus aureus at 30 ug/ml after 24 hrs by agar well diffusion method; settings: read-out: DIZ
How it was run: (§1)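 Agar well diffusion. Inocula were grown in nutrient broth at 37 °C for 24 h, then subcultured in nutrient broth at room temperature. Compounds were made as a 1 mg/mL DMSO stock and diluted to 30 µg/mL final. Nutrient agar plates were spread-inoculated and 6 mm wells each got 0.1 mL. Controls were amoxicillin (reference) and DMSO (negative). Incubation was 24 h at 37 °C. Inhibition zone was measured in mm as the mean of three determinations.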

[3] = test system: Klebsiella pneumoniae; assay: Antibacterial activity against Klebsiella pneumoniae after 24 hrs by microdilution method
[4] = test system: Fusarium oxysporum; assay: Antifungal activity against Fusarium oxysporum at 30 ug/ml after 72 hrs by agar well diffusion method; settings: read-out: DIZ
How it was run: (§2)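 Fungal well diffusion. Inocula were subcultured in nutrient broth for one day, then spread on solidified medium. Compounds were made as a 1 mg/mL DMSO stock and diluted to 30 µg/mL final. Each 6 mm well got 0.1 mL. Controls were bavistin (reference) and DMSO (negative). Plates stood for 3 days at room temperature. Inhibition zone was measured in mm as the mean of three determinations.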

[5] = test system: Escherichia coli; assay: Antibacterial activity against Escherichia coli after 24 hrs by microdilution method
[6] = test system: Aspergillus niger; assay: Antifungal activity against Aspergillus niger at 30 ug/ml after 72 hrs by agar well diffusion method; settings: read-out: DIZ; how it was run: as §2
[7] = test system: Aspergillus flavus; assay: Antifungal activity against Aspergillus flavus after 72 hrs by microdilution method
[8] = test system: Aspergillus niger; assay: Antifungal activity against Aspergillus niger after 72 hrs by microdilution method
[9] = test system: Escherichia coli; assay: Antibacterial activity against Escherichia coli at 30 ug/ml after 24 hrs by agar well diffusion method; settings: read-out: DIZ; how it was run: as §1
[10] = test system: Aspergillus flavus; assay: Antifungal activity against Aspergillus flavus at 30 ug/ml after 72 hrs by agar well diffusion method; settings: read-out: DIZ; how it was run: as §2
[11] = test system: Staphylococcus aureus; assay: Antibacterial activity against coagulase-positive Staphylococcus aureus after 24 hrs by microdilution method
[12] = test system: Klebsiella pneumoniae; assay: Antibacterial activity against Klebsiella pneumoniae at 30 ug/ml after 24 hrs by agar well diffusion method; settings: read-out: DIZ; how it was run: as §1
[13] = test system: Fusarium oxysporum; assay: Antifungal activity against Fusarium oxysporum after 72 hrs by microdilution method
[14] = test system: Xanthomonas oryzae; assay: Antibacterial activity against Xanthomonas oryzae at 30 ug/ml after 24 hrs by agar well diffusion method; settings: read-out: DIZ

Compound	MIC [1]	zone of inhibition at 30 µg/mL [2]	MIC [3]	zone of inhibition at 30 µg/mL [4]	MIC [5]	zone of inhibition at 30 µg/mL [6]	MIC [7]	MIC [8]	zone of inhibition at 30 µg/mL [9]	zone of inhibition at 30 µg/mL [10]	MIC [11]	zone of inhibition at 30 µg/mL [12]	MIC [13]	zone of inhibition at 30 µg/mL [14]
O=C(CNC(=O)Nc1ccccc1F)N[C@@H](Cc1ccccc1)C(=O)NCC(=O)N[C@@H](Cc1ccccc1)C(=O)N1CCC[C@H]1C(=O)N1CCN(c2cccc(Cl)c2Cl)CC1 ({NH(2-F-phenyl)-CO}-GFGFP-{Piperazinyl(4-(2,3-Cl2Ph))})	5.75 µg/mL (≈ 6.58 µM)	33 mm	4 µg/mL (≈ 4.58 µM)	34 mm	5.5 µg/mL (≈ 6.29 µM)	39 mm	5.25 µg/mL (≈ 6.01 µM)	4 µg/mL (≈ 4.58 µM)	37 mm	34 mm	5 µg/mL (≈ 5.72 µM)	35 mm	5 µg/mL (≈ 5.72 µM)	38 mm
O=C(CNC(=S)Nc1ccccc1F)N[C@@H](Cc1ccccc1)C(=O)NCC(=O)N[C@@H](Cc1ccccc1)C(=O)N1CCC[C@H]1C(=O)N1CCC(c2noc3cc(F)ccc23)CC1 ({Thiocarbamoyl(N-2-FPh)}-GFGFP-X1)	4.75 µg/mL (≈ 5.4 µM)	36 mm	3 µg/mL (≈ 3.41 µM)	40 mm	4.75 µg/mL (≈ 5.4 µM)	41 mm	4.5 µg/mL (≈ 5.12 µM)	3 µg/mL (≈ 3.41 µM)	41 mm	36 mm	4 µg/mL (≈ 4.55 µM)	37 mm	4 µg/mL (≈ 4.55 µM)	41 mm
CC(C)[C@H](NC(=O)CNC(=O)Nc1ccccc1F)C(=O)NCC(=O)N[C@H](C(=O)N1CCC[C@H]1C(=O)N1CCC(c2noc3cc(F)ccc23)CC1)C(C)C ({NH(2-F-phenyl)-CO}-GVGVP-X1)	6.75 µg/mL (≈ 8.8 µM)	30 mm	5.25 µg/mL (≈ 6.85 µM)	33 mm	7.75 µg/mL (≈ 10.1 µM)	36 mm	5.75 µg/mL (≈ 7.5 µM)	5 µg/mL (≈ 6.52 µM)	34 mm	32 mm	6.75 µg/mL (≈ 8.8 µM)	33 mm	7 µg/mL (≈ 9.13 µM)	35 mm
COC(=O)Nc1nc2ccccc2[nH]1 [CARBENDAZIM]	–	–	–	10 mm	–	12 mm	26 µg/mL (≈ 136 µM)	22 µg/mL (≈ 115 µM)	–	9 mm	–	–	25 µg/mL (≈ 131 µM)	–
CC1(C)S[C@@H]2[C@H](NC(=O)[C@H](N)c3ccc(O)cc3)C(=O)N2[C@H]1C(=O)O [AMOXICILLIN]	19 µg/mL (≈ 52 µM)	8 mm	20 µg/mL (≈ 54.7 µM)	–	24 µg/mL (≈ 65.7 µM)	–	–	–	12 mm	–	23 µg/mL (≈ 62.9 µM)	8 mm	–	9 mm
CC(C)[C@H](NC(=O)CNC(=O)Nc1ccc(Cl)cc1)C(=O)NCC(=O)N[C@H](C(=O)N1CCC[C@H]1C(=O)N1CCC(c2noc3cc(F)ccc23)CC1)C(C)C ({NH(4-Cl-phenyl)-CO}-GVGVP-X1)	8.5 µg/mL (≈ 10.9 µM)	27 mm	6.75 µg/mL (≈ 8.62 µM)	32 mm	9.25 µg/mL (≈ 11.8 µM)	33 mm	7.5 µg/mL (≈ 9.57 µM)	6.5 µg/mL (≈ 8.3 µM)	30 mm	29 mm	8.75 µg/mL (≈ 11.2 µM)	29 mm	8.5 µg/mL (≈ 10.9 µM)	26 mm
O=C(CNC(=S)Nc1ccc(Cl)cc1)N[C@@H](Cc1ccccc1)C(=O)NCC(=O)N[C@@H](Cc1ccccc1)C(=O)N1CCC[C@H]1C(=O)N1CCN(c2cccc(Cl)c2Cl)CC1 ({Thiocarbamoyl(N-4-ClPh)}-GFGFP-{Piperazinyl(4-(2,3-Cl2Ph))})	6.75 µg/mL (≈ 7.45 µM)	30 mm	5 µg/mL (≈ 5.52 µM)	31 mm	6.75 µg/mL (≈ 7.45 µM)	34 mm	6.5 µg/mL (≈ 7.17 µM)	5 µg/mL (≈ 5.52 µM)	32 mm	30 mm	6.25 µg/mL (≈ 6.9 µM)	32 mm	6.25 µg/mL (≈ 6.9 µM)	33 mm
O=C(CNC(=S)Nc1ccc(Cl)cc1)N[C@@H](Cc1ccccc1)C(=O)NCC(=O)N[C@@H](Cc1ccccc1)C(=O)N1CCC[C@H]1C(=O)N1CCC(c2noc3cc(F)ccc23)CC1 ({Thiocarbamoyl(N-4-ClPh)}-GFGFP-X1)	6.25 µg/mL (≈ 6.98 µM)	32 mm	4.5 µg/mL (≈ 5.03 µM)	36 mm	6 µg/mL (≈ 6.7 µM)	39 mm	6 µg/mL (≈ 6.7 µM)	4.5 µg/mL (≈ 5.03 µM)	35 mm	32 mm	5.75 µg/mL (≈ 6.42 µM)	34 mm	5.75 µg/mL (≈ 6.42 µM)	36 mm
CC(C)[C@H](NC(=O)CNC(=S)Nc1ccc(Cl)cc1)C(=O)NCC(=O)N[C@H](C(=O)N1CCC[C@H]1C(=O)N1CCN(c2cccc(Cl)c2Cl)CC1)C(C)C ({Thiocarbamoyl(N-4-ClPh)}-GVGVP-{Piperazinyl(4-(2,3-Cl2Ph))})	8.75 µg/mL (≈ 10.8 µM)	26 mm	7 µg/mL (≈ 8.64 µM)	29 mm	9.5 µg/mL (≈ 11.7 µM)	32 mm	7.75 µg/mL (≈ 9.56 µM)	6.75 µg/mL (≈ 8.33 µM)	29 mm	24 mm	9 µg/mL (≈ 11.1 µM)	24 mm	8.75 µg/mL (≈ 10.8 µM)	31 mm
CC[C@H](C)[C@H](NC(=O)CNC(=O)CNC(=S)Nc1ccc(OC)cc1)C(=O)N1CCC[C@H]1C(=O)N1CCN(c2cccc(Cl)c2Cl)CC1 ({Thiocarbamoyl(4-MeOPh)}-GGIP-{Piperazinyl(4-(2,3-Cl2Ph))})	–	18 mm	–	23 mm	–	25 mm	–	–	23 mm	21 mm	–	13 mm	–	19 mm
O=C(CNC(=S)Nc1ccc(Cl)cc1)NCC(=O)N[C@@H](Cc1ccccc1)C(=O)N1CCC[C@H]1C(=O)N1CCN(c2cccc(Cl)c2Cl)CC1 ({Thiocarbamoyl(N-4-ClPh)}-GGFP-{Piperazinyl(4-(2,3-Cl2Ph))})	–	23 mm	–	30 mm	–	32 mm	–	–	29 mm	28 mm	–	25 mm	–	26 mm
CC[C@H](C)[C@H](NC(=O)CNC(=O)CNC(=O)Nc1ccc(OC)cc1)C(=O)N1CCC[C@H]1C(=O)N1CCC(c2noc3cc(F)ccc23)CC1 ({NH(4-MeO-phenyl)-CO}-GGIP-X1)	–	14 mm	–	21 mm	–	23 mm	–	–	22 mm	19 mm	–	16 mm	–	17 mm
COc1ccc(NC(=O)NCC(=O)NCC(=O)N[C@@H](Cc2ccccc2)C(=O)N2CCC[C@H]2C(=O)N2CCC(c3noc4cc(F)ccc34)CC2)cc1 ({NH(4-MeO-phenyl)-CO}-GGFP-X1)	–	17 mm	–	23 mm	–	27 mm	–	–	26 mm	20 mm	–	19 mm	–	24 mm
CC[C@H](C)[C@H](NC(=O)CNC(=O)CNC(=S)Nc1ccc(OC)cc1)C(=O)N1CCC[C@H]1C(=O)N1CCC(c2noc3cc(F)ccc23)CC1 ({Thiocarbamoyl(4-MeOPh)}-GGIP-X1)	–	16 mm	–	24 mm	–	26 mm	–	–	24 mm	22 mm	–	14 mm	–	20 mm
CC[C@H](C)[C@H](NC(=O)CNC(=O)CNC(=S)Nc1ccc(Cl)cc1)C(=O)N1CCC[C@H]1C(=O)N1CCC(c2noc3cc(F)ccc23)CC1 ({Thiocarbamoyl(N-4-ClPh)}-GGIP-X1)	–	21 mm	–	29 mm	–	29 mm	–	–	28 mm	27 mm	–	21 mm	–	25 mm
O=C(CNC(=S)Nc1ccc(Cl)cc1)NCC(=O)N[C@@H](Cc1ccccc1)C(=O)N1CCC[C@H]1C(=O)N1CCC(c2noc3cc(F)ccc23)CC1 ({Thiocarbamoyl(N-4-ClPh)}-GGFP-X1)	–	24 mm	–	31 mm	–	33 mm	–	–	30 mm	29 mm	–	26 mm	–	27 mm
O=C([C@H](Cc1c[nH]c2ccccc12)NC(=S)Nc1ccccc1F)N1CCN(c2cccc(Cl)c2Cl)CC1	–	12 mm	–	6 mm	–	11 mm	–	–	10 mm	12 mm	–	11 mm	–	10 mm
